Only some compounds are listed: those with a hit (about 4.4% of all), similar ones and a draw of the others.
HSF1 inhib: HSF1 inhibition; NIH3T3-HGL HSE-luciferase, MG132-induced, luminescence 8 h; stronger effect = lower value; activity change, negative = inhibition, % at 7.5 µM (by protocol); 300,000 tested, 0.77% active; AID 2098;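 active = more than half of replicate wells show activity change below -50%, luminescence cut by over half; inconclusive = some wells, but at most half, below -50%; inactive = no replicate well below -50%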;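 note: luciferase reports HSF-1 transcriptional activity via heat shock element; 0% = median of DMSO wells and -100% = zero luminescence signal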
HSF-1 act: increases HSF-1 driven luciferase reporter signal; NIH3T3-HGL HSF-1 luciferase reporter, MG132, 8 h; 100% = twice DMSO control signal; activation, % at 9 µM; 300,000 tested, 1.7% active; AID 504408;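 active = mean replicate activation of at least 50% with a set share of replicates each reaching 50%; inconclusive = only one of those two conditions met; inactive = mean below 50% and too few replicates reaching it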;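 note: 0% = median of the neutral control wells and 100% = twice that signal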
T cruzi repl: T. cruzi replication inhibition. T. cruzi beta-gal in NIH3T3, luminescence, 90 h. inhibition, % (concentration not given with the values). 300,000 tested, 1.4% active. AID 1885;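 active = mean inhibition across valid replicates above about 55%, limit read from the data; inconclusive = mean below that limit but half or more replicates reach it; inactive = mean below it, under half of replicates reach it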;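 note: signal also drops with host cell toxicity which is not excluded here; 0% = plate median of DMSO wells and 100% = zero luminescence signal; higher percent means less beta-gal luminescence so fewer parasites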
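System: NIH/3T3 fibroblasts plus reporter T. cruzi. Medium: DMEM plus 2% FBS. Probe or stimulus: 5000 reporter trypomastigotes per well. Compound: single 50 nL compound addition per well in DMSO. Incubation: co-culture of at least 90 h after 3 h attachment. Detection: GalScreen β-gal luminescence, detergent lysis, 60 min. Evaluation: parasite load inhibition, %.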
HIF activator: HIF pathway transcriptional activation. U2OS HRE-luciferase reporter, luminescence; normalized: DMSO 0%, desferrioxamine 100%. activation, % at 7.5 µM (by protocol). 300,000 tested, 0.32% active. AID 1910;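 active = mean activation of at least 10% of the iron chelator positive control signal, with at least half of replicates also reaching 10%; inconclusive = mean and replicate majority disagree about reaching 10%; inactive = mean and most replicates under 10%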
Calb FLC: affects C. albicans growth with fluconazole | AID 1979 | 300,000 tested, 0.57% active | growth inhibition, % (no concentration beside the values) | C. albicans CaCi-2 + fluconazole, Alamar Blue growth, 48 h;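 active = growth inhibition above about 58% in most replicates, limit read from the data, passing the limit was not always enough; inconclusive = exactly half the replicates above a set limit; inactive = most replicates below a set limit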;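 note: all wells also contain fluconazole at 8 µg/ml as a sub-toxic cotreatment; 0% = median of DMSO wells and 100% = median of geldanamycin control wells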
Active calls of the source: *; ? = inconclusive; nt = no result given.

SMILES | HSF1 inhib | HSF-1 act | T cruzi repl | HIF activator | Calb FLC
CC(=O)c1ccc(NC(=S)N2C(C)CCCC2C)cc1 (stereo not drawn) | 17.4 | 58.9* | -18.8 | 2.7 | -12.5
Cc1noc(NS(=O)(=O)c2ccc(N3Cc4ccccc4C3=O)cc2)c1C | -85.0* | -88.9 | 5.0 | -0.2 | 1.2
O=C1CCC([N+](=O)[O-])C(c2ccc3c(c2)OCO3)N1 (stereo not drawn) | -7.1 | 3.0 | -19.4 | 0.4 | -2.5
Cc1cccc2c(C(=O)N3CCN(c4ccccn4)CC3)cc(-c3cccc(Br)c3)nc12 | -79.2* | -83.8 | 29.5 | 0.3 | 0.8
COc1cccc(CNc2cnc3ccccc3c2)c1O | 83.8 | 72.5* | -0.7 | 2.3 | 27.0
O=C(NCC1COc2ccccc2O1)c1ccc(Cl)cc1 (stereo not drawn) | 31.3 | 62.2* | 10.0 | 3.5 | -8.5
CCOC(=O)c1cc2c(=O)n3ccccc3nc2n(Cc2ccco2)c1=NC(=O)c1ccccc1OC | 49.0 | 100.3* | 5.7 | 1.3 | -4.4
CCOc1ccc(CNS(=O)(=O)c2cccs2)cc1OCC | -3.0 | 4.2 | -0.7 | -0.9 | 2.6
O=C(c1ccc(F)cc1)C(CN1CCOCC1)c1ccccc1 (stereo not drawn) | 6.1 | 10.5 | 58.4* | 2.6 | 2.9
O=C(C1CCCO1)N1CCN(S(=O)(=O)c2cc(F)ccc2F)CC1 (stereo not drawn) | -2.0 | -16.6 | -11.6 | 0.3 | 4.4
O=c1c2ccccc2nc(SCCN2CCCCC2)n1CCc1ccccc1 | 18.2 | 24.1 | 62.8* | 0.2 | 10.1
Cc1c(CC(=O)N2CCN(C(=O)C3COc4ccccc4O3)CC2)c(=O)oc2c(C)c(O)ccc12 (stereo not drawn) | 13.7 | 0.6 | 0.5 | 1.2 | nt
O=C(Nc1ccccc1Cl)NC1CCCCCCC1 | nt | nt | nt | nt | -9.0
O=C1C(Cl)=C(NC(=O)c2ccccc2)C(=O)C(Cl)=C1NC(=O)c1ccccc1 | 2.9 | 17.9 | 68.1* | 0.5 | 15.1
C=CCNc1nc(Cl)nc(Nc2ccc(OCC)cc2)n1 | 3.2 | 11.0 | 4.3 | 0.0 | 20.6
COc1ccc(CC(=O)NCC2CCCN(Cc3cc(OC)cc(OC)c3)C2)cc1 (stereo not drawn) | -0.9 | -3.0 | 57.7* | -14.3 | 1.0
CCOC(=O)C1(CCOc2ccccc2)CCN(Cc2cccn2-c2cccnc2)CC1 | 10.9 | 34.0 | 60.1* | -0.8 | -3.7
Cc1ccc2ccc(S(=O)(=O)NCc3ccccn3)cc2c1 | 1.6 | 17.8 | -4.6 | 4.5 | -11.2
COc1ccc(-c2cc(C(=O)NC(Cc3cc4ccccc4[nH]3)C(=O)O)c(C)o2)cc1OC (stereo not drawn) | -7.0 | -9.6 | 8.0 | 1.3 | 1.1
O=C(O/N=C(\c1ccccc1)c1ccccn1)c1ccc(Cl)c(Cl)c1 | 15.0 | 61.5* | -5.7 | -0.8 | -9.5
O=C(/C(=C(\O)c1ccccc1)c1nc2ccccc2[nH]1)c1ccccc1 | -2.2 | -4.1 | 22.1 | 1.2 | -4.5
Clc1ccc(/C=C/c2nc3ccccc3[nH]2)c(Cl)c1 | -29.1 | -36.3 | 58.2* | -5.2 | 55.4
O=C(CNS(=O)(=O)c1ccc(Br)s1)Nc1ccc2c(c1)OCCO2 | -10.6 | 4.4 | -1.1 | 0.3 | -2.6
CCCCNC(=O)Nc1ccc(C2SCCS2)cc1 | 46.9 | 69.4* | 4.8 | 2.1 | -4.6
COCCOC1CCN(C(=O)c2cc(COc3ccc(-n4cncn4)cc3)on2)CC1 | -15.3 | -12.0 | -3.6 | 0.8 | -4.4
SMILES | HSF1 inhib | HSF-1 act | T cruzi repl | HIF activator | Calb FLC
CCOC(=O)c1ccc(NC(=O)C2CC3CCC2C3)cc1 (stereo not drawn) | 34.5 | 63.9* | 3.2 | 3.2 | -0.6
CC(C)c1nnc(NC(=O)CCC(=O)NC2CC2)s1 | -3.9 | -3.4 | -7.9 | 17.9* | -3.3
O=C(NNc1c(Cl)cccc1Cl)C1CCC1 | 19.5 | 53.0* | -9.7 | -0.3 | -5.7
Cc1ccc(OCCCCNC2CCCCC2)c(C)c1 | -4.4 | 3.3 | 54.7* | -0.2 | -47.7
COCCn1c(COc2ccc(C)cc2)nc2ccccc21 | 40.9 | 45.9 | 4.1 | 1.8 | -40.2
N#C/C(=C\c1cn(Cc2ccccc2)c2ccccc12)C(=O)NCc1ccco1 | 42.3 | 75.0* | -4.6 | 0.2 | 10.0
O=C1CC(NS(=O)(=O)c2cc(F)ccc2F)CN1c1cccc(F)c1 (stereo not drawn) | 6.8 | 2.8 | 1.8 | -0.3 | -1.0
CC12CCC(=O)N1C(C(=O)NNC(=O)c1cccc(Cl)c1)CS2 (stereo not drawn) | -0.3 | -4.8 | -1.2 | 1.1 | -4.0
Cc1ccc(-n2cnn(-c3ccc([N+](=O)[O-])cc3[N+](=O)[O-])c2=O)cc1 | 6.7 | 18.5 | 57.2* | -1.6 | 11.7
Cc1ccccc1OCCCCCn1ccnc1 | -5.0 | -2.4 | 66.7* | -0.3 | -9.3
Cc1ccc(OCC(=O)NC2CCCC2)c(C)c1 | 6.2 | 5.4 | -3.9 | 1.4 | -14.9
Cc1cc(Nc2ccc3c(c2)OCCO3)c2cc(Cl)ccc2n1 | -57.5* | -58.2 | 34.6 | -1.0 | 22.9
COc1ccc(C2C=C(C34CC5CC(CC(C5)C3)C4)NC(=S)N2)cc1 (stereo not drawn) | -2.8 | -3.2 | 42.1 | 0.3 | -39.3
N#Cc1cc(C(=O)c2ccccc2O)cn(-c2ccc(Cl)cc2)c1=O | -1.3 | 8.4 | 2.7 | 0.6 | 24.3
CCCC(=O)Nc1nc2ccc(OC)cc2s1 | 19.4 | 43.1 | 5.1 | 4.0 | -1.2
Cc1nn(-c2nc3ccccc3[nH]2)c(=O)c2ccccc12 | -81.3* | -84.6 | -6.5 | -3.2 | -1.2
Cc1cccc(C(=O)OC2CCN(C)CC2)c1 | -1.6 | -23.5 | 53.3 | 0.0 | -4.5
O=C(c1cc(COc2ccccc2)on1)N1CCCC(OCc2cccnc2)C1 (stereo not drawn) | -0.6 | 2.8 | 5.3 | 0.1 | 1.3
Cc1cc(C(=O)NNc2ccc(F)cc2F)no1 | 0.6 | 11.9 | nt | 0.2 | ?
O=C(CCc1ccc(O)cc1)N/N=C/c1coc2ccccc2c1=O | -1.3 | -8.8 | 0.8 | 0.3 | 19.0
Cc1noc(C)c1C(=O)N1CCC(Cc2ccccc2)CC1 | -2.3 | 3.9 | -6.8 | -0.4 | -5.2
Cc1ccc(NC(=O)NC(=S)NC(=O)c2ccccc2)cc1 | 23.0 | 54.2* | -2.5 | 2.5 | 27.5
COc1ccc(OC)c(NC(=O)c2ccc(OCC(=O)N3CCOCC3)c(OC)c2)c1 | -1.9 | 16.2 | -2.1 | -1.0 | 3.8
Cc1ccc(S(=O)(=O)NC(=O)Nc2ccc(Cl)cn2)cc1 | -4.9 | 5.7 | -11.8 | nt | 0.4
CC(=O)c1sc(N/N=C\c2ccccc2O)nc1C | 25.7 | 56.4* | 12.1 | 1.7 | -0.5
CCOc1ccc(/C=N/N(C)c2ccccc2)cc1OC | 51.1 | 73.1* | -4.2 | 3.2 | 1.7

Source: PubChem (Broad Institute)
